Test results published in ChEMBL document CHEMBL1123966, “Ring-substituted [1,2-bis(4-hydroxyphenyl)ethylenediamine]dichloroplatinum (II) complexes: compounds with a selective effect on the hormone-dependent mammary carcinoma” (1988).
Values joined by “and” are separate entries in the source; they are usually repeats but may differ in a detail not shown here. Identical values can stand only once.

Key:
[1] = Median tumor weight of MXT ER+ determined at the end of 6 week therapy at a dose of 5.3 mg/kg (1.4*10e-5 M/kg); assay type: functional, Mus musculus
Summary of the method: (§1)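 MXT mammary carcinoma (hormone-dependent, ER+) in BDF1 mice. Doses given in olive oil, sc, three times a week, for 6 weeks. Median tumor weight was measured at the end of therapy and expressed as T/C %. Significance was by the Wilcoxon-Mann-Whitney U test.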

[2] = Cell growth inhibition of MXT-ER+ breast cancer cells at a dose of 0.6 mg/kg (1.5*10e-6 M/kg); assay type: functional, organism-based; set-up: dose 0.6 mg/kg; settings: Mus musculus, Cancer cell lines; summary of the method: as §1
[3] = Cell growth inhibition of MXT-ER+ breast cancer cells at a dose of 5.3 mg/kg ([…]); assay type: functional, organism-based; set-up: dose 5.3 mg/kg; settings: Mus musculus, Cancer cell lines; summary of the method: as §1
[4] = Median tumor weight of MXT ER+ (mammary carcinoma) determined at the end of 6 week therapy at a dose of 0.6 mg/kg (1.5*10e-6 M/kg); assay type: functional, Mus musculus; summary of the method: as §1
[5] = Median tumor weight of MXT ER+ determined at the end of 6 week therapy at a dose of 0.6 mg/kg (1.5*10e-6 M/kg); assay type: functional, Mus musculus; summary of the method: as §1
Mus musculus [6] = species: Mus musculus; assay: (§2) Uterotrophic effect in BDF1 mouse measured as([weight of uterus (mg)/body weight (g)] *100); assay type: functional
Summary of the method: (§3)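 Female BDF1 mice carrying MXT ER+ mammary carcinoma were dosed in olive oil, sc, three times a week, for 6 weeks. At the end of therapy, uterotropic effect = [uterus dry weight (mg)/body weight (g)] × 100, given as mean ± SD and as T/C % versus control. Significance was by the U test.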

Mus musculus [7] = assay: Uterotrophic effect in BDF1 mouse at a dose of 0.6 mg/kg (1.5*10e-6 M/kg); assay type: functional, Uterus; summary of the method: as §3
Mus musculus [8] = assay: Uterotrophic effect in BDF1 mouse at a dose of 1.8 mg/kg (4.6 *10e-6 M/kg); assay type: functional, Uterus; summary of the method: as §3
Rattus norvegicus [9] = species: Rattus norvegicus; assay: Percent change of tumor area at 28 day of therapy at a dose of 1.9 mg in DMBA - induced hormone dependent mammary carcinoma in rat; assay type: functional
Summary of the method: (§4)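 DMBA-induced, hormone-dependent mammary carcinoma in Sprague-Dawley rats. Dose is per kg body weight per day, given three times a week, sc, as suspension or solution in polyethylene glycol 400/H2O 1:1, for 4 weeks. Tumors were counted at start (B) and as new tumors (NT). Outcomes were scored as % complete remission (not palpable), partial remission, no change and progression, with % change in tumor area.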

Rattus norvegicus [10] = species: Rattus norvegicus; assay: Percent change of in body weight at 7 day of therapy at a dose of 1.9 mg in DMBA - induced hormone dependent mammary carcinoma in rat; assay type: functional
Rattus norvegicus [11] = species: Rattus norvegicus; assay: No. of tumors at the beginning of the test at dose of 1.9 in DMBA - induced, hormone dependent mammary carcinoma in 8 rat; assay type: functional; summary of the method: as §4
Rattus norvegicus [12] = species: Rattus norvegicus; assay: No. of tumors occurring at a dose of 1.9 mg in DMBA - induced hormone dependent mammary carcinoma in rat; assay type: functional; summary of the method: as §4
Rattus norvegicus [13] = species: Rattus norvegicus; assay: Percent of tumors with no change at a dose of 1.9 mg in DMBA - induced hormone dependent mammary carcinoma in rat; assay type: functional; summary of the method: as §4
Rattus norvegicus [14] = species: Rattus norvegicus; assay: Percent of tumors with partial remission at a dose of 1.9 mg in DMBA - induced, hormone dependent mammary carcinoma in rat; assay type: functional; summary of the method: as §4
Rattus norvegicus [15] = species: Rattus norvegicus; assay: Percent of tumors with progression at a dose of 1.9 mg in DMBA - induced hormone dependent mammary carcinoma in rat; assay type: functional; summary of the method: as §4
Rattus norvegicus [16] = species: Rattus norvegicus; assay: Percent of tumors with complete remission at a dose of 1.9 mg in DMBA - induced, hormone dependent mammary carcinoma in rat; assay type: functional; summary of the method: as §4
[17] = Cell growth inhibition of MXT-ER+ breast cancer cells at a dose of 1.8 mg/kg (4.6 *10e-6 M/kg); assay type: functional, organism-based; set-up: dose 1.8 mg/kg; settings: Mus musculus, Cancer cell lines; summary of the method: as §1
[18] = Cell growth inhibition of MXT-ER+ breast cancer cells at a dose of 8 mg; assay type: functional; settings: Mus musculus; Cancer cell lines
Summary of the method: (§5)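 Hormone-dependent MXT mammary carcinoma (ER+) model. Equimolar doses (2 × 10⁻⁵ M/kg) were given sc three times weekly (Mon, Wed, Fri) as a solution or suspension in polyethylene glycol 400/H₂O (1:1); some agents were given in olive oil. Median tumor weight was taken at the end of 6 weeks of therapy and given as T/C %. Significance was tested by the Wilcoxon-Mann-Whitney U test.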

Mus musculus [19] = species: Mus musculus; assay: Median tumor weight of MXT ER+ (mammary carcinoma) determined at the end of 6 week therapy at a dose of 8 mg; assay type: functional
Summary of the method: (§6)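 BDF1 mice with hormone-dependent MXT mammary carcinoma (ER+). Equimolar dosing at 2 × 10⁻⁵ M/kg, given sc in olive oil three times a week (Mon/Wed/Fri) for 6 weeks. Median tumor weight was taken at the end of therapy and compared with controls by the Wilcoxon–Mann–Whitney U test.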

Mus musculus [20] = species: Mus musculus; assay: Uterotrophic effect in BDF1 mouse at a dose of 8 mg; assay type: functional, Uterus
Summary of the method: (§7)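 Uterus of BDF1 mice in the MXT ER+ study. Equimolar dosing at 2 × 10⁻⁵ M/kg, sc in olive oil three times a week (Mon/Wed/Fri). Uterine response = [uterus dry weight (mg)/body weight (g)] × 100, determined at the end of the 6-week therapy; U test.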

MCF7S [21] = assay: Cell growth inhibition in hormone dependent MCF 7 breast cancer cells; assay type: functional, cell-based; settings: Homo sapiens
MCF7S [22] = assay: Incorporation of [3H]- thymidine in hormone dependent MCF-7 breast cancer cells; assay type: functional, cell-based; settings: Homo sapiens
MDA-MB-231 [23] = assay: Incorporation of [3H]- thymidine into hormone independent MDA-MB-231 breast cancer cells; assay type: functional, cell-based; settings: Homo sapiens
MDA-MB-231 [24] = assay: Cell growth inhibition in hormone independent MDA-MB-231 breast cancer cells; assay type: functional, cell-based; settings: Homo sapiens
MDA-MB-231 [25] = assay: Incorporation of [3H]- thymidine in hormone independent MDA-MB-231 breast cancer cells; assay type: functional, cell-based; settings: Homo sapiens
Mus musculus [26] = assay: Median tumor weight of MXT ER+ determined at the end of 6 week therapy at a dose of 4.2 mg/kg (1.4*10^-5 M/kg); assay type: functional, organism-based; set-up: dose 4.2 mg/kg
Summary of the method: (§8)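 BDF1 mice bearing MXT mammary carcinoma. Dosing sc in water once per week over a 6-week therapy. Median tumor weight and uterine index ([uterus dry weight (mg)/body weight (g)] × 100) were read at the end of therapy; U test (Wilcoxon, Mann, Whitney).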

Mus musculus [27] = assay: Median tumor weight of MXT ER+ determined at the end of 6 week therapy ata dose of 2 mg/kg; assay type: functional, organism-based; set-up: dose 2 mg/kg; summary of the method: as §6
[28] = Cell growth inhibition of MXT-ER+ breast cancer cells at a dose of 1.4 mg/kg (4.6*10e-6M/kg); assay type: functional, organism-based; set-up: dose 1.4 mg/kg; settings: Mus musculus, Cancer cell lines
Summary of the method: (§9)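 Hormone-dependent MXT mammary carcinoma in BDF₁ mice. Dosing was sc in water as vehicle: 1.4 mg/kg three times a week, and 4.2 mg/kg once per week. Median tumor weight was taken after 6 weeks of therapy and expressed as T/C %. Significance was tested by the Wilcoxon-Mann-Whitney U test.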

[29] = Cell growth inhibition of MXT-ER+ breast cancer cells at a dose of 4.2 mg/kg (1.4*10^-5 M/kg); assay type: functional, organism-based; set-up: dose 4.2 mg/kg; settings: Mus musculus, Cancer cell lines; summary of the method: as §9
[30] = Cell growth inhibition of MXT-ER+ breast cancer cells ata dose of 2 mg/kg; assay type: functional, organism-based; set-up: dose 2 mg/kg; settings: Mus musculus; Cancer cell lines; summary of the method: as §5
Mus musculus [31] = assay: Median tumor weight MXT ER+ determined at the end of 6 week therapy at a dose of 1.4 mg/kg (4.6*10e-6M/kg); assay type: functional, organism-based; set-up: dose 1.4 mg/kg; summary of the method: as §9
[32] = Cell growth inhibition of MXT-ER- breast cancer cells ata dose of 2 mg/kg; assay type: functional, organism-based; set-up: dose 2 mg/kg; settings: Mus musculus; Cancer cell lines
Summary of the method: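 Hormone-independent MXT mammary carcinoma (ER−) in mice. Equimolar doses (2 × 10⁻⁵ M/kg) were given sc three times a week (Mon, Wed, Fri) in polyethylene glycol 400/H₂O (1:1), or in olive oil for some agents. Median tumor area was measured at the end of a 2-week therapy and expressed as T/C %.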

Mus musculus [33] = assay: Uterotrophic effect in BDF1 mouse at a dose of 1.4 mg/kg (4.6*10e-6M/kg); assay type: functional, organism-based; set-up: dose 1.4 mg/kg; settings: Uterus
Summary of the method: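 BDF1 mice bearing MXT mammary carcinoma. Dosing sc in water three times a week for 6 weeks. Uterine index = [uterus dry weight (mg)/body weight (g)] × 100 (± SD), read at the end of therapy; U test.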

Mus musculus [34] = assay: Uterotrophic effect in BDF1 mouse at a dose of 4.2 mg/kg (1.4*10^-5 M/kg); assay type: functional, organism-based; set-up: dose 4.2 mg/kg; settings: Uterus; summary of the method: as §8
Mus musculus [35] = assay: Uterotrophic effect in BDF1 mouse ata dose of 2 mg/kg; assay type: functional, organism-based; set-up: dose 2 mg/kg; settings: Uterus; summary of the method: as §7
Mus musculus [36] = species: Mus musculus; assay: as §2; assay type: functional, organism-based

Compound: NC(c1c(Cl)cc(O)cc1Cl)C(N)c1c(Cl)cc(O)cc1Cl (stereo unspecified)
- Med tumor weight [1]: 61 mg
- T/C [2]: < 18%
- T/C [3]: < 12%
- Med tumor weight [4]: 91.5 mg
- Med tumor weight [5]: 62.5 mg
- Effect (Mus musculus [6]): 134 and 201
- T/C (Mus musculus [7]): <158%
- T/C (Mus musculus [8]): 239%
- Change (Rattus norvegicus [9]): 154%
- Change (Rattus norvegicus [10]): -1.5%
- No. of tumors (Rattus norvegicus [11]): 26
- No. of tumors (Rattus norvegicus [12]): 3
- Tumors (Rattus norvegicus [13]): 7%
- Tumors (Rattus norvegicus [14]): 4%
- Tumors (Rattus norvegicus [15]): 78%
- Tumors (Rattus norvegicus [16]): 11%
- T/C [17]: < 12%

Compound: CC/C(=C(\c1ccccc1)c1ccc(OCCN(C)C)cc1)c1ccccc1 [TAMOXIFEN]
- T/C [18]: 3%
- Med tumor weight (Mus musculus [19]): 16 mg
- Effect (Mus musculus [6]): 72.3
- T/C (Mus musculus [20]): 80%

Compound: CISPLATIN
- ED50 (MCF7S [21]): 440 nM
- T/C (MCF7S [21]): 11%
- ED50 (MCF7S [22]): 110 nM
- T/C (MCF7S [22]): 1%
- ED50 (MDA-MB-231 [23]): 320 nM
- ED50 (MDA-MB-231 [24]): 240 nM
- T/C (MDA-MB-231 [24]): 26%
- T/C (MDA-MB-231 [25]): 17%
- Med tumor weight (Mus musculus [26]): 222 mg
- Med tumor weight (Mus musculus [27]): 15 mg
- T/C [28]: 3%
- T/C [29]: 44%
- T/C [30]: 3%
- Med tumor weight (Mus musculus [31]): 15 mg
- T/C [32]: 15%
- Effect (Mus musculus [6]): 95
- T/C (Mus musculus [33]): 114%
- T/C (Mus musculus [34]): 118%
- T/C (Mus musculus [35]): 114%
- Utreotropic effect (Mus musculus [36]): 96 and 100
